Active and inactive are the calls of the source. No cut-off for these calls is given here.
Columns and labels:
[1] = Microsomal stability in CD1 mouse liver microsomes assessed as half life measured upto 60 mins in presence of NADPH by LC-MS analysis; settings: mouse, microsomes, 1 h
PC-3M [2] = experiment: Anticancer activity in human PC-3M cells expressing PTB/GFP fusion protein assessed as perinucleolar compartment disassembly and measured after 24 hrs by Hoechst 33342 staining based microscopic method; type: functional, cell-based; settings: read-out: IC50
How it was run: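 Imaged by high-content microscopy. Nuclei with PNC spots ≥3 and >0 scored positive. PNC prevalence % = PNC-positive nuclei/total nuclei ×100, normalized to DMSO (0% activity) and 0% PNC (−100%). IC50 from concentration-response.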

PC-3M [3] = experiment: Antiproliferative activity against human PC-3M cells expressing PTB/GFP fusion protein assessed as cell growth inhibition and measured every four hrs for 130 hrs by IncuCyte zoom live cell analysis; type: functional, cell-based
How it was run: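 PC3M-PTB1-GFP cells in DMEM/10% FBS, seeded at 1.25×10^4 cells/ml and left overnight at 37 °C, 5% CO2. Compound added to give 11 final concentrations, 10 nM to 20 μM. Brightfield images taken every 4 h for about 130 h; percent confluence measured.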

[4] = Permeability of the compound at pH 7.4 incubated for 30 mins by UV plate reader based PAMPA assay; settings: pampa, pH 7.4, 0.5 h

t1/2 [1]: 5.2 min
IC50 (PC-3M [2]): > 20 µM
permeability [4]: 1729 10^-6 cm/s
SMILES: N=c1c2c(-c3ccccc3)cn(Cc3ccccc3)c2ncn1C1CCOCC1
Activity (PC-3M [3]): Active
